Measured values: publication PMC2871064 (Cancer research, 2010)
Like-named read-outs stand apart in the source and are kept apart here.

Tests used:
[1] = test system: B16F10 xenografts; details: cited from earlier work
[2] = Projected human dosimetry extrapolated from cynomolgus monkey scintigraphy; format: in vivo, cynomolgus monkeys
Outline: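 Regions of interest (total body, lung, kidney, thyroid, eye) were drawn on anterior/posterior monkey images at each time point. Uptake was normalised to % total body dose, with the first pre-voiding image set as 100%. Time integrals went into OLINDA/EXM: adult male phantom, 4.8 h bladder voiding interval, unit-density sphere model for eye. The intestine margin is referenced to a 45 Gy limit at 4.7 GBq/70 kg.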

[3] = Monte Carlo simulation of radiation dose to human eye substructures; details: human projection
[4] = test system: SK-MEL-3 tumors; assay: Effect of [^131I]MIP-1145 on SK-MEL-3 tumor growth and survival; format: in vivo, athymic nude mice; details: multiple doses, 25 MBq or 2.5 GBq/m^2
[5] = test system: SK-MEL-3 xenografts; assay: Tissue distribution in mice bearing SK-MEL-3 xenografts; format: in vivo, NCr^nu/nu mice; details: SK-MEL-3 xenograft mice
Outline: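 Male athymic NCr nu/nu mice received 0.25 mL of cells (8 × 10⁶/mL in 1:1 D-PBS-glucose-pyruvate/Matrigel) into the right hind flank. Tumours were used at 100–500 mm³ (~21 days). Tail-vein bolus of ~74 KBq tracer in 0.05 mL; n = 5 per time point. Mice were killed by CO₂ at 1, 4 and 24 h. Organs and tumour were weighed wet and gamma-counted; results are %ID/g, mean ± SD.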

[6] = at anticipated human dose 4.7 GBq/70 kg patient
[7] = extrapolated from cynomolgus monkeys

## CCN(CC)CCNC(=O)c1cc(I)c(NC(=O)c2ccc(F)cc2)cc1OC [[^131I]MIP-1145, N-(2-diethylamino-ethyl)-4-(4-fluoro-benzamido)-5-iodo-2-methoxy-benzamide]
[1]; specific activity 55.5 GBq/mmol
  Tumor uptake: 9.28 ± 2.24 %ID/g
[1]; specific activity 55.5 TBq/mmol
  Tumor uptake: 10.17 ± 1.81 %ID/g
[2]; [6]
  Margin of lower large intestine dose below the allowable exposure limit of 45 Gy: 3.3 times
  Radiation absorbed dose to the lower large intestine: 13.3 Gy
  Radiation dose to the eye: 6.1 Gy
[2]; [7]
  Effective Dose: 1.40E+00 ± 6.30E-01 mGy/MBq
  Effective Dose Equivalent: 9.20E-01 ± 3.70E-01 mGy/MBq
  Projected human organ radiation absorbed dose: Brain: 7.00E-02 ± 1.50E-02 mGy/MBq
  Projected human organ radiation absorbed dose: Breasts: 6.40E-02 ± 1.40E-02 mGy/MBq
  Projected human organ radiation absorbed dose: Eyes: 1.30E+00 ± 6.70E-01 mGy/MBq
  Projected human organ radiation absorbed dose: Gallbladder Wall: 1.20E-01 ± 1.90E-02 mGy/MBq
  Projected human organ radiation absorbed dose: Heart Wall: 8.00E-02 ± 1.80E-02 mGy/MBq
  Projected human organ radiation absorbed dose: Kidneys: 1.10E-01 ± 7.70E-02 mGy/MBq
  Projected human organ radiation absorbed dose: Liver: 8.60E-02 ± 1.70E-02 mGy/MBq
  Projected human organ radiation absorbed dose: Lungs: 6.70E-02 ± 2.00E-02 mGy/MBq
  Projected human organ radiation absorbed dose: Muscle: 8.80E-02 ± 1.60E-02 mGy/MBq
  Projected human organ radiation absorbed dose: Osteogenic Cells: 1.60E-01 ± 3.30E-02 mGy/MBq
  Projected human organ radiation absorbed dose: Ovaries: 2.00E-01 ± 1.90E-02 mGy/MBq
  Projected human organ radiation absorbed dose: Pancreas: 9.20E-02 ± 1.90E-02 mGy/MBq
  Projected human organ radiation absorbed dose: Red Marrow: 8.70E-02 ± 1.40E-02 mGy/MBq
  Projected human organ radiation absorbed dose: Skin: 6.60E-02 ± 1.40E-02 mGy/MBq
  Projected human organ radiation absorbed dose: Small Intestine: 3.40E-01 ± 1.80E-02 mGy/MBq
  Projected human organ radiation absorbed dose: Spleen: 8.50E-02 ± 1.80E-02 mGy/MBq
  Projected human organ radiation absorbed dose: Stomach Wall: 9.80E-02 ± 1.80E-02 mGy/MBq
  Projected human organ radiation absorbed dose: Testes: 8.60E-02 ± 1.60E-02 mGy/MBq
  Projected human organ radiation absorbed dose: Thymus: 7.80E-02 ± 1.70E-02 mGy/MBq
  Projected human organ radiation absorbed dose: Uterus: 1.50E-01 ± 1.80E-02 mGy/MBq
  Projected human radiation absorbed dose: Total Body: 1.00E-01 ± 1.60E-02 mGy/MBq
[2]; extrapolated from cynomolgus monkeys, adult male phantom
  Projected human organ radiation absorbed dose: Adrenals: 8.50E-02 ± 1.80E-02 mGy/MBq
[2]; extrapolated from cynomolgus monkeys, 4.8 hour voiding interval
  Projected human organ radiation absorbed dose: Urinary Bladder Wall: 6.20E-01 ± 4.10E-02 mGy/MBq
[2]; extrapolated from cynomolgus monkeys, lower large intestine
  Projected human organ radiation absorbed dose: LLI Wall: 2.80E+00 ± 1.80E-02 mGy/MBq
[2]; extrapolated from cynomolgus monkeys, upper large intestine
  Projected human organ radiation absorbed dose: ULI Wall: 1.10E+00 ± 1.50E-02 mGy/MBq
[2]; extrapolated from cynomolgus monkeys, without thyroid blockade
  Projected human organ radiation absorbed dose: Thyroid: 1.80E+01 ± 1.30E+01 mGy/MBq
[2]; human projection, dose-limiting organ lower large intestine
  Therapeutic dose supported as safe for administration: up to 16.2 GBq
[2]; organs other than thyroid, large intestine and eyes
  Projected human radiation absorbed dose: all other organs: 0.064-1.1 mGy/MBq
[3]
  Administered activity needed to reach the lens TD5/5 of 10 Gy for cataracts: 7.7 GBq
  Administered activity needed to reach the retina TD5/5 of 45 Gy for retinopathy: 20.8 GBq
[4]
  Duration of response: over 125 days
[5]; 1 hour
  Tissue distribution: Adipose: 4.15 ± 2.89 %ID/g
  Tissue distribution: Bone: 1.71 ± 0.28 %ID/g
  Tissue distribution: Brain: 0.82 ± 0.06 %ID/g
  Tissue distribution: Heart: 2.36 ± 0.18 %ID/g
  Tissue distribution: Kidneys: 16.55 ± 0.52 %ID/g
  Tissue distribution: Large Intestine: 2.93 ± 0.54 %ID/g
  Tissue distribution: Liver: 7.94 ± 1.12 %ID/g
  Tissue distribution: Lungs: 9.70 ± 1.28 %ID/g
  Tissue distribution: Skeletal Muscle: 1.39 ± 0.16 %ID/g
  Tissue distribution: Small Intestine: 15.19 ± 1.50 %ID/g
  Tissue distribution: Spleen: 7.26 ± 1.18 %ID/g
  Tissue distribution: Stomach: 12.85 ± 2.53 %ID/g
  Tissue distribution: Testes: 1.51 ± 0.18 %ID/g
  Tissue distribution: Tumor: 3.77 ± 1.68 %ID/g
[5]; 1 hour post-injection, tail vein
  Tissue distribution: Blood: 0.75 ± 0.12 %ID/g
[5]; 4 hours
  Tissue distribution: Adipose: 1.03 ± 0.26 %ID/g
  Tissue distribution: Bone: 0.95 ± 0.14 %ID/g
  Tissue distribution: Brain: 0.19 ± 0.02 %ID/g
  Tissue distribution: Heart: 1.32 ± 0.18 %ID/g
  Tissue distribution: Kidneys: 13.12 ± 2.68 %ID/g
  Tissue distribution: Large Intestine: 18.91 ± 3.84 %ID/g
  Tissue distribution: Liver: 5.18 ± 0.59 %ID/g
  Tissue distribution: Lungs: 6.87 ± 1.33 %ID/g
  Tissue distribution: Skeletal Muscle: 0.73 ± 0.16 %ID/g
  Tissue distribution: Small Intestine: 17.21 ± 2.05 %ID/g
  Tissue distribution: Spleen: 3.75 ± 0.60 %ID/g
  Tissue distribution: Stomach: 10.74 ± 2.52 %ID/g
  Tissue distribution: Testes: 1.07 ± 0.09 %ID/g
  Tissue distribution: Tumor: 8.82 ± 3.55 %ID/g
